Results reported in ChEMBL document CHEMBL1154756, “Synthesis of new chalcone derivatives containing acridinyl moiety with potential antimalarial activity” (Eur J Med Chem, 2010).
Calls of active or inactive are those of the source. No cut-off for these calls is given here.

Assays:
Plasmodium falciparum [1] = experiment: Antimalarial activity against chloroquine-sensitive Plasmodium falciparum NF54 assessed as inhibition of schizont maturation at 100 ug/ml after 36-40 hrs relative to control; assay type: functional; parameters: scale not given: the % may be the effect or the level left
In short: (§1)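 NF-54 cultures were kept in RPMI 1640 with 25 mM HEPES, 1% bicarbonate and 0.5% ALBUMAX-II. Wells held 3% haematocrit in medium with 10% FBS, and compound was added from a 5 mg/mL DMSO stock diluted in medium. Duplicates were incubated at 37 °C in CO2 for 36–40 h. Rings, trophozoites and schizonts were counted per 100 parasites on Giemsa smears, giving % maturation inhibition versus untreated control.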

Plasmodium falciparum [2] = experiment: Antimalarial activity against chloroquine-sensitive Plasmodium falciparum NF54 assessed as inhibition of schizont maturation at 50 ug/ml after 36-40 hrs relative to control; assay type: functional; parameters: scale not given: the % may be the effect or the level left; in short: as §1
Plasmodium falciparum [3] = experiment: Antimalarial activity against chloroquine-sensitive Plasmodium falciparum NF54 assessed as inhibition of schizont maturation at 2 ug/ml after 36-40 hrs relative to control; assay type: functional; parameters: scale not given: the % may be the effect or the level left; in short: as §1
Plasmodium falciparum [4] = experiment: Antimalarial activity against chloroquine-sensitive Plasmodium falciparum NF54 assessed as inhibition of schizont maturation at 10 ug/ml after 36-40 hrs relative to control; assay type: functional; parameters: scale not given: the % may be the effect or the level left; in short: as §1
Plasmodium yoelii [5] = experiment: Antimalarial activity against chloroquine-resistant Plasmodium yoelii N67 infected in Swiss mice (Mus musculus) assessed as suppression of parasitaemia at 50 mg/kg, intraperitoneal once daily for 4 consecutive days measured after 6 days; assay type: functional, organism-based; parameters: dose 50 mg/kg
Plasmodium yoelii [6] = experiment: Antimalarial activity against chloroquine-resistant Plasmodium yoelii N67 infected in Swiss mice (Mus musculus) assessed as suppression of parasitaemia at 50 mg/kg, intraperitoneal once daily for 4 consecutive days measured after 4 days; assay type: functional
Plasmodium yoelii [7] = experiment: Antimalarial activity against chloroquine-resistant Plasmodium yoelii N67 infected in Swiss mice (Mus musculus) assessed as mean survival time at 50 mg/kg, intraperitoneal once daily for 4 consecutive days; assay type: functional
Plasmodium falciparum [8] = experiment: Antimalarial activity against chloroquine-sensitive Plasmodium falciparum NF54 assessed as inhibition of schizont maturation at 0.4 ug/ml after 36-40 hrs relative to control; assay type: functional; parameters: scale not given: the % may be the effect or the level left; in short: as §1
Plasmodium falciparum [9] = experiment: Antimalarial activity against chloroquine-resistant Plasmodium falciparum W2; assay type: functional, organism-based
Plasmodium falciparum [10] = experiment: Antimalarial activity against chloroquine-sensitive Plasmodium falciparum NF54 assessed as inhibition of schizont maturation at 0.25 ug/ml after 36-40 hrs relative to control; assay type: functional; parameters: scale not given: the % may be the effect or the level left
Plasmodium falciparum [11] = experiment: Antimalarial activity against chloroquine-sensitive Plasmodium falciparum NF54 assessed as inhibition of schizont maturation at 0.125 ug/ml after 36-40 hrs relative to control; assay type: functional; parameters: scale not given: the % may be the effect or the level left
Plasmodium falciparum [12] = experiment: Antimalarial activity against chloroquine-sensitive Plasmodium falciparum NF54 assessed as inhibition of schizont maturation at 0.50 ug/ml after 36-40 hrs relative to control; assay type: functional; parameters: scale not given: the % may be the effect or the level left
Plasmodium falciparum [13] = experiment: Antimalarial activity against chloroquine-sensitive Plasmodium falciparum NF54 assessed as inhibition of schizont maturation at 0.0625 ug/ml after 36-40 hrs relative to control; assay type: functional; parameters: scale not given: the % may be the effect or the level left
Plasmodium falciparum [14] = experiment: Antimalarial activity against chloroquine-sensitive Plasmodium falciparum NF54 assessed as inhibition of schizont maturation; assay type: functional; parameters: scale not given: the % may be the effect or the level left
In short: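 P. falciparum NF-54 was grown in RPMI 1640 with 25 mM HEPES, 1% sodium bicarbonate and 0.5% ALBUMAX-II. The assay used 3% haematocrit in medium with 10% FBS, with a DMSO stock (5 mg/mL) diluted in medium to five-fold dilutions. Duplicate wells were incubated at 37 °C in CO2 for 36–40 h, then Giemsa smears were read. MIC was the concentration fully blocking maturation to schizonts.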

Plasmodium falciparum [15] = experiment: Antimalarial activity against chloroquine-sensitive Plasmodium falciparum NF54 assessed as inhibition of schizont maturation at 0.08 ug/ml after 36-40 hrs relative to control; assay type: functional; parameters: scale not given: the % may be the effect or the level left; in short: as §1

Compound: O=C(/C=C/c1ccccc1)c1ccc(Nc2c3ccccc3nc3ccccc23)cc1
- Activity (Plasmodium falciparum [1]): 100%
- Activity (Plasmodium falciparum [2]): 100%
- Activity (Plasmodium falciparum [3]): 42.8%
- Activity (Plasmodium falciparum [4]): 100%

Compound: Cc1ccc(/C=C/C(=O)c2ccc(Nc3c4ccccc4nc4ccccc34)cc2)cc1
- Activity (Plasmodium falciparum [1]): 100%
- Activity (Plasmodium falciparum [2]): 100%
- Activity (Plasmodium falciparum [3]): 42.8%
- Activity (Plasmodium falciparum [4]): 100%

Compound: COc1ccc(/C=C/C(=O)c2cccc(Nc3c4ccccc4nc4ccccc34)c2)cc1
- Activity (Plasmodium yoelii [5]): inactive
- Activity (Plasmodium falciparum [1]): 100%
- Activity (Plasmodium yoelii [6]): 6.22%
- Activity (Plasmodium falciparum [2]): 100%
- Survival (Plasmodium yoelii [7]): 15.2 days
- Activity (Plasmodium falciparum [3]): 71.4%
- Activity (Plasmodium falciparum [4]): 100%
- Activity (Plasmodium falciparum [8]): 7.1%

Compound: O=C(/C=C/c1ccccc1)c1cccc(Nc2c3ccccc3nc3ccccc23)c1
- Activity (Plasmodium yoelii [5]): inactive
- Activity (Plasmodium falciparum [1]): 100%
- Activity (Plasmodium yoelii [6]): inactive
- Activity (Plasmodium falciparum [2]): 100%
- Survival (Plasmodium yoelii [7]): 15.5 days
- Activity (Plasmodium falciparum [3]): 97.1%
- Activity (Plasmodium falciparum [4]): 100%
- Activity (Plasmodium falciparum [8]): 4.3%

Compound: Cc1cccc(/C=C/C(=O)c2ccc(Nc3c4ccccc4nc4ccccc34)cc2)c1
- Activity (Plasmodium falciparum [1]): 100%
- Activity (Plasmodium falciparum [2]): 100%
- Activity (Plasmodium falciparum [3]): 0%
- Activity (Plasmodium falciparum [4]): 100%

Compound: O=C(/C=C/C=C/c1ccccc1)c1ccc(Nc2c3ccccc3nc3ccccc23)cc1
- Activity (Plasmodium falciparum [1]): 100%
- Activity (Plasmodium falciparum [2]): 100%
- Activity (Plasmodium falciparum [3]): 64.3%
- Activity (Plasmodium falciparum [4]): 100%
- Activity (Plasmodium falciparum [8]): 0%

Compound: CC(C)=CCc1cc(/C=C/C(=O)c2ccc(O)cc2O)ccc1O [LICOAGROCHALCONE A]
- IC50 (Plasmodium falciparum [9]): 10.3 µM

Compound: CCN(CC)CCCC(C)Nc1ccnc2cc(Cl)ccc12 (stereo not given) [CHLOROQUINE]
- Activity (Plasmodium falciparum [10]): 100%
- Activity (Plasmodium falciparum [11]): 97.1%
- Activity (Plasmodium falciparum [12]): 100%
- Activity (Plasmodium falciparum [13]): 74.3%

Compound: O=C(/C=C/c1ccc(Cl)cc1)c1ccc(Nc2c3ccccc3nc3ccccc23)cc1
- Activity (Plasmodium falciparum [1]): 100%
- Activity (Plasmodium falciparum [2]): 100%
- Activity (Plasmodium falciparum [3]): 0%
- Activity (Plasmodium falciparum [4]): 100%

Compound: COc1cc(/C=C/C(=O)c2ccc(O)c(CC=C(C)C)c2O)ccc1O [CROTAORIXIN]
- Activity (Plasmodium falciparum [14]): 100%

Compound: O=C(/C=C/c1cccc([N+](=O)[O-])c1)c1ccc(Nc2c3ccccc3nc3ccccc23)cc1
- Activity (Plasmodium falciparum [1]): 100%
- Activity (Plasmodium falciparum [2]): 100%
- Activity (Plasmodium falciparum [3]): 0%
- Activity (Plasmodium falciparum [4]): 100%

Compound: COc1ccc(/C=C/C(=O)c2ccc(Nc3c4ccccc4nc4ccccc34)cc2)cc1
- Activity (Plasmodium yoelii [5]): inactive
- Activity (Plasmodium falciparum [1]): 100%
- Activity (Plasmodium yoelii [6]): inactive
- Activity (Plasmodium falciparum [15]): 14.3%
- Activity (Plasmodium falciparum [2]): 100%
- Survival (Plasmodium yoelii [7]): 10.67 days
- Activity (Plasmodium falciparum [3]): 85.7%
- Activity (Plasmodium falciparum [4]): 100%
- Activity (Plasmodium falciparum [8]): 71.4%

Compound: O=C(/C=C/c1ccc(Cl)cc1)c1cccc(Nc2c3ccccc3nc3ccccc23)c1
- Activity (Plasmodium falciparum [1]): 100%
- Activity (Plasmodium falciparum [2]): 100%
- Activity (Plasmodium falciparum [3]): 0%
- Activity (Plasmodium falciparum [4]): 100%

Compound: COc1cc(/C=C/C(=O)c2ccc(Nc3c4ccccc4nc4ccccc34)cc2)cc(OC)c1OC
- Activity (Plasmodium falciparum [1]): 100%
- Activity (Plasmodium falciparum [2]): 100%
- Activity (Plasmodium falciparum [3]): 57.1%
- Activity (Plasmodium falciparum [4]): 100%
- Activity (Plasmodium falciparum [8]): 5.7%
